High-throughput results as filed in PubChem BioAssay.
A selection: hits, their analogues and other compounds. The true share with any hit is near 4.1%.
KCC2 mod – modulators of human KCC2 chloride dependent transport. AID 1456. KCC2 cells, thallium flux FluoZin-2 fluorescence. 2.2% of 190,000 active. Q9H2X9. B-score of Tl+ flux slope (higher = more flux/activation; lower = inhibition) at 10 µM;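 active means thallium flux slope and its plate-corrected score both differing from the plate sample mean at a set confidence after two filtering rounds, in either direction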;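 further: slope of fluorescence scaled to starting intensity during 10 to 20 s after thallium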
ROMK mod – modulators of human ROMK potassium channel. P48048. Tet-inducible ROMK, thallium flux fluorescence; actives lie on both sides. B-score at 10 µM. 2% of 130,000 active. AID 1918;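 active means signal ratio slope over the read window, or its plate-corrected B-score, at least 3 SD from the plate mean, either direction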;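 further: B-score of the F/F0 ratio slope over 7 to 12 s after thallium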
Target sequence (P48048 whole entry, looked up): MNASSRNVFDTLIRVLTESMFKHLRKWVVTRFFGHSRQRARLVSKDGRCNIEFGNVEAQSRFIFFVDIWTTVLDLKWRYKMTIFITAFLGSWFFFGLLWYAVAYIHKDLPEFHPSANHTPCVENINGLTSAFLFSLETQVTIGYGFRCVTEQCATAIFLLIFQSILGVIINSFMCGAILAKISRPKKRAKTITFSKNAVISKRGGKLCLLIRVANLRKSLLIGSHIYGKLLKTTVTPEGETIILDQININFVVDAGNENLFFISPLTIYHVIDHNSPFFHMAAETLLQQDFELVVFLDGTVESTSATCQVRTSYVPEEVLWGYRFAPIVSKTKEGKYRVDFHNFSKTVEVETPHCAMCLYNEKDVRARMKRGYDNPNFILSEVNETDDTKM
Dynein transport – blocks dynein driven cargo transport along microtubules. 3617.4 mouse cells, GR-EGFP nuclear translocation imaging; test concentration mostly 20 µM; stimulated with dexamethasone, 1 µM; active compounds read low. z-score, hits read low. 0.47% of 220,000 active. AID 1381;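 active means plate z-score of nuclear minus cytoplasmic receptor signal below a set negative limit, without overly bright fluorescence or cell loss, cut at about -3.5 in these data, passing the limit was not always enough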;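 further: z-score of nuclear minus cytoplasmic ring GR-EGFP intensity difference per well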
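Buffer or medium – tet-free medium with charcoal-stripped serum · Signal – automated 10x imaging of fixed Hoechst-stained cells · Also added – dexamethasone agonist, 1.0 µM final, for 30 min · Incubation – induction 48 h, compound 1 h, agonist 30 min · Read-out – GR-EGFP nuclear translocation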
DTT redox prof – compounds producing H2O2 with reducing agent – biochemical, NIH compound library profiling, artefact control for MLSCN library redox annotation, primary screen; DTT-dependent redox cycling H2O2, phenol red/HRP absorbance; 100% = 100 µM peroxide control, 0% = buffer; activation, % at 10 µM; 0.03% of 200,000 active;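 active means activation of at least 50% relative to the plate's high and low controls in the primary single-dose screen; inactive means activation below 50%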;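 further: compound incubated with DTT at 0.8 mM final as the reducing agent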
Autophagy HCS – modulators of autophagy; MEF GFP-LC3 puncta imaging; test concentration mostly 10 µM; calls only at 10 µM (by protocol); 0.98% of 190,000 active; AID 463193;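 active means percentage of spot-positive cells more than 3 SD above its plate mean, without a fluorescence outlier flag or 80% toxicity; inconclusive means no clear call, values can overlap the other calls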;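 further: spot-positive cell cutoff set from DMSO-treated cells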
ROMK retest – confirmation of human ROMK potassium channel modulators; shares compounds with ROMK mod; ROMK thallium flux, fluorescence ratio; active compounds read low; normalized thallium flux (F/F0 slope) at 10 µM; 54% of 3,000 active; AID 1917;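 active means Flux at 10 µM at least 3 SD below or above vehicle control mean in one or both replicates; inconclusive means no clear call, values can overlap the other calls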
Numbers without * were called inactive; i = inactive; ? = inconclusive; / = not tested or not shown; + = active, no number.

SMILES | KCC2 mod | ROMK mod | Dynein transport | DTT redox prof | Autophagy HCS | ROMK retest
O=C(Cc1ccccc1)Nc1ccc(NC(=O)c2cccs2)cc1Cl | 0.41 | 0.32 | 1 | 0 | i | /
CCOCc1[nH]c(=S)[nH]c(=O)c1Cc1ccc(OCC)cc1 | 0.34 | 0.8 | -0.57 | 0 | i | /
O=C(Nc1cccc(C(F)(F)F)c1)C1CCCO1 (stereo unspecified) | 0.076 | -0.044 | -0.91 | 0 | i | /
CCOc1ccc(-c2nc(CSCC(=O)N3CCN(c4cccc(OC)c4)CC3)c(C)o2)cc1 | / | / | -0.58 | -1 | i | 0.067*
COC(=O)c1c(C)oc2ccc(NS(=O)(=O)c3cccs3)cc12 | -0.061 | -4* | 0.24 | 1 | i | ?
CC1CN(c2ccc([N+](=O)[O-])c(NCCOc3ccccc3)c2)CCN1 (stereo unspecified) | 0.26 | -2.5* | 0.52 | 0 | i | 0.062*
Cc1ccc(CNC(=O)Cc2ccc(-c3ccccc3)cc2)cc1 | 0.88 | / | 1.2 | -3 | i | /
O=C(/C=C/c1ccc([N+](=O)[O-])cc1)N(c1ccccn1)C1CCCCC1 | 0.17 | 5.7* | -2 | 0 | i | 0.076
CCCC(c1nnnn1C(C)(C)CC)N(CCCO)Cc1cc2cc(C)cc(C)c2[nH]c1=O (stereo unspecified) | / | -3.7* | -0.11 | 0 | i | 0.055*
[O-][n+]1onc2c3ccnnc3ccc21 | 1 | / | -0.13 | 1 | i | /
N=c1n(CCN2CCCCC2)c2ccccc2n1CC(O)c1ccc(Cl)c(Cl)c1 (stereo unspecified) | -0.15 | -4.5* | -3.3 | 0 | + | 0.046*
Cc1ccc(C(C)C)c(OCc2nn(CC(=O)c3ccc(Cl)cc3)c3[n+]2CCCCC3)c1 | -0.8 | -7.5* | -6.9 | -1 | i | 0.049*
CCOc1cccc(N2C(=O)CC(N3CCC(C(N)=O)(N4CCCCC4)CC3)C2=O)c1 (stereo unspecified) | 0.52 | -0.69 | -1.3 | 2 | i | /
CCOC(=O)C(C)(C)n1nnc(-c2ccc([N+](=O)[O-])cc2)n1 | 0.13 | -0.54 | 0.12 | 0 | i | /
Cc1cccc(Nc2ncnc(N)c2[N+](=O)[O-])n1 | 0.069 | -0.064 | 0.39 | 0 | i | /
Cc1cccc(OCCn2c(CCCO)nc3ccccc32)c1 | 0.84 | -2.8* | -0.92 | 3 | i | 0.059*
O=C(NCCN1CCOCC1)c1cc2n(n1)C(C(F)(F)F)CC(c1ccc(F)cc1)N2 (stereo unspecified) | / | -0.0083 | -0.48 | 0 | i | /
Cc1ccc(SC(C)C(=O)NCc2ccncc2)cc1 (stereo unspecified) | 0.52 | 2.5* | 1.2 | -1 | i | 0.084
COc1ccc2c(c1)Cc1sc(NC(=O)c3cccs3)nc1-2 | -1.4 | -4.1* | -0.072 | 1 | i | 0.076
CC(OCCN1CCCC1)(c1ccc(F)cc1)c1ccc(F)cc1 | / | -1.2 | 0.9 | -1 | i | /
CCOC(=O)c1c(NC(=O)C[n+]2ccc(Cc3ccccc3)cc2)sc(C)c1C | -0.79 | -3.8* | -0.83 | 0 | i | 0.061*
CCN(CC)c1ccc(C=N/C(C#N)=C(\N)C#N)cc1 | / | / | -1.3 | -1 | i | ?
CCN1C(=O)c2cccc3c(S(=O)(=O)Nc4ccncc4)ccc1c23 | 0.58 | 2.3* | -2 | 0 | i | 0.076
Oc1c(CN2CCc3ccccc3C2)cc(Cl)c2cccnc12 | 2.3 | / | -0.7 | -1 | ? | /
COc1ccc(CCNC(=O)CN(c2cccc([N+](=O)[O-])c2)S(C)(=O)=O)cc1OC | 0.047 | -0.047 | 2.6 | 0 | i | 0.082
SMILES | KCC2 mod | ROMK mod | Dynein transport | DTT redox prof | Autophagy HCS | ROMK retest
S=C(c1ccc(-c2ccc(Br)cc2)o1)N1CCOCC1 | 3 | 2.4* | 1.4 | / | / | 0.078
COc1ccc(-c2csc(NC(=O)c3ccccc3NS(=O)(=O)c3ccc(C)cc3)n2)cc1 | -4 | / | 0.33 | 0 | i | /
C=CCSc1nnc(-c2sc(-c3ccccc3)nc2C)n1C | / | / | -0.74 | 1 | i | /
Cc1noc(NS(=O)(=O)c2ccc(N/C=C\C(=O)c3ccccc3)cc2)c1C | -0.27 | / | -0.088 | 0 | i | /
CC(C)(C)c1cc(C(=O)NCc2cc(F)cc3c2OCOC3)n(Cc2ccccc2)n1 | -0.9 | / | -0.83 | / | / | 0.08
O=C(CN1CCc2ccccc21)NC(=O)NC1CCCCC1 | -0.35 | / | -0.34 | / | / | /
O=C(Cc1ccc(Cl)c(Cl)c1)Nc1cccc(S(=O)(=O)N2CCOCC2)c1 | 0.0014 | -0.49 | -0.26 | 1 | i | /
Cc1ccc(Cl)cc1N1CCN(S(=O)(=O)c2cccc(S(=O)(=O)N3CCCC3)c2)CC1 | -0.36 | -3.3* | 0.22 | 0 | i | 0.07
COc1ccc(CC(=O)N2CCCc3ccccc32)cc1 | 0.38 | / | 0.92 | 3 | i | 0.077
O=C(COc1ccccc1Br)NC1CCCC1 | -1 | / | -0.11 | 0 | i | 0.069*
O=C(/C=C/c1ccccc1)NC1CCCc2ccccc21 (stereo unspecified) | 0.33 | 0.054 | 1.3 | -1 | i | /
CN(CCCC[C@H](CNCc1ccc(-c2ccccc2)cc1)N1C[C@H](c2ccccc2)N(CCc2ccc(Cl)c(Cl)c2)C(=O)C1=O)Cc1ccc(-c2ccccc2)cc1 | 2.6 | / | 1.4 | / | / | /
OC1(c2ccc(Cl)c(Cl)c2)C[n+]2ccccc2N1Cc1ccccc1 (stereo unspecified) | 1.1 | -4* | 0.46 | / | / | 0.058*
Cc1ccc(CNC(=O)Cc2ccc(-n3c(=O)[nH]c4ccsc4c3=O)cc2)cc1 | -0.2 | 2.1 | -0.74 | -1 | i | 0.095
Cc1[nH]c2ccccc2c1C(=O)CSc1ccccc1 | -0.52 | / | 0.2 | 1 | i | /
OC(COCc1ccc(Cl)cc1)CN1CCN(CC(O)COCc2ccc(Cl)cc2)CC1 (stereo unspecified) | -0.0016 | -3* | 2.8 | 3 | i | 0.054*
COc1ccc(Nc2ccc(N3C(=O)CCCC3=O)cc2[N+](=O)[O-])c(OC)c1 | 0.038 | 0.41 | -0.45 | 0 | i | /
O=C(NNC(=S)Nc1ccccc1)c1ccco1 | 1.6 | / | 1 | 3 | i | /
Clc1ccc2nc(N3CCNCC3)nc(-c3ccccc3)c2c1 | 0.82 | -0.32 | 2.9 | 2 | i | /
NC(=O)c1ccc(NC(=O)CSc2nnc(-c3ccncc3)n2Cc2ccco2)cc1 | -0.16 | 0.0063 | 0.15 | / | / | /
Cn1c(O)c(N=Nc2ccc(F)cc2)c2ccccc21 | -0.042 | -1.8 | -0.59 | 0 | i | /
C=CCn1c(COc2cccc(C)c2C)nnc1SCC(=O)N1CCN(c2ccccc2)CC1 | -0.93 | / | -0.11 | 0 | i | 0.054*
Cc1ccc(CSCC(=O)NN=C2CCN(C)CC2)cc1 | -0.59 | 0.91 | -0.19 | 0 | i | /
O=C(NC(=S)N1CCN(c2ccc(O)cc2)CC1)c1cccs1 | 2.8 | / | 0.25 | / | / | /
COc1ccc(N2C(=O)CC(NCc3ccncc3)C2=O)cc1 (stereo unspecified) | 0.14 | / | 0.076 | -4 | i | /
